ChEMBL document CHEMBL1629654, “Breakthrough Aspergillus fumigatus and Candida albicans double infection during caspofungin treatment: laboratory characteristics and implication for susceptibility testing” (2009)
In brackets after ≈: the same amount, converted by molar mass. Activity calls are given as the source filed them. The calls are words filed in the database; no cut-off is given here. *1 amine or outer side, *2 acyl side, *3 side chain or, on linkers, in order; H or OH if unused. Where a SMILES comes first, the peptide text is derived from it. Bridges are numbered along the chain shown (N, C = ends). [ ]: non-standard residue; d: D form. The star is where a group is joined. pTerphenylCO(4''-OnC5H11) = CCCCCOc1ccc(-c2ccc(-c3ccc(C(=O)*)cc3)cc2)cc1; Orn(4R-OH,5R-OH) = O=C([C@H](C[C@@H](O)[C@@H](O)N[*:3])N[*:1])[*:2]; hTyr(3S-OH,4S-OH) = N[C@H](C(=O)O)[C@H](O)[C@@H](O)c1ccc(O)cc1; Pro(3S-OH,4S-Me) = C[C@H]1CN[C@H](C(=O)O)[C@H]1O; Hyp = O=C(O)[C@@H]1C[C@@H](O)CN1

Legend:
[1] = test system: Candida albicans; assay: Antimicrobial activity against Candida albicans isolate R after 48 hrs by Etest; type: functional
In short: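 Etest on RPMI 1640 agar with 2% glucose, performed according to the manufacturer's recommendations.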

[2] = test system: Candida albicans; assay: Antimicrobial activity against Candida albicans isolate C after 48 hrs by Etest; type: functional
In short: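 Etest on RPMI 1640 agar with 2% glucose, run per the manufacturer's instructions. Index and control clinical blood isolates were tested in parallel.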

[3] = test system: Candida albicans; assay: Antimicrobial activity against Candida albicans isolate S at 1 ug/ml grown on Muller-Hinton agar medium after 24 hrs by disk diffusion method; type: functional
In short: (§1)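 Disk diffusion on 90-mm RPMI 1640 with 2% glucose agar or on Mueller-Hinton agar. Plates were swabbed in three directions with a yeast suspension of 1–5 × 10^6 cells/ml. Paper disks (6 mm) held 1, 5 or 25 µg drug. Zone diameters were read at 24 and 48 h; values are means of two experiments.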

[4] = test system: Candida albicans; assay: Antimicrobial activity against Candida albicans isolate R at 1 ug/ml grown on Muller-Hinton agar medium after 24 hrs by disk diffusion method; type: functional; in short: as §1
[5] = test system: Candida albicans; assay: Antimicrobial activity against Candida albicans isolate R at 5 ug/ml grown on Muller-Hinton agar medium after 24 hrs by disk diffusion method; type: functional; in short: as §1
[6] = test system: Candida albicans; assay: Antimicrobial activity against Candida albicans isolate C at 0.003 ug/ml after 48 hrs by agar dilution method; type: functional, organism-based
In short: (§2)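 Sabouraud agar wells contained caspofungin 0, 0.5, 1 or 2 µg/ml, or anidulafungin 0, 0.003, 0.125 or 0.5 µg/ml. Isolates were subcultured 2 days on CHROMagar. Suspensions of 1–5 × 10^6 CFU/ml in sterile water were diluted 1,500-fold, and 5 µl (about 3–15 cells) was spread per well. Growth was scored.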

[7] = test system: Candida albicans; assay: Antimicrobial activity against Candida albicans isolate C at 0.5 ug/ml after 48 hrs by agar dilution method; type: functional, organism-based; in short: as §2
[8] = test system: Candida albicans; assay: Antimicrobial activity against Candida albicans isolate S at 25 ug/ml grown on Muller-Hinton agar medium after 24 hrs by disk diffusion method; type: functional; in short: as §1
[9] = test system: Candida albicans; assay: Antimicrobial activity against Candida albicans isolate R at 25 ug/ml grown on Muller-Hinton agar medium after 48 hrs by disk diffusion method; type: functional; in short: as §1
[10] = test system: Candida albicans; assay: Antimicrobial activity against Candida albicans isolate S at 25 ug/ml grown on RPMI 1640 medium after 48 hrs by disk diffusion method; type: functional; in short: as §1
[11] = test system: Candida albicans; assay: Antimicrobial activity against Candida albicans isolate C after 48 hrs by microdilution method; type: functional
In short: (§3)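 Broth microdilution in microtiter plates, read spectrophotometrically at 490 nm. MIC taken as the lowest drug dilution giving 50% growth inhibition. C. krusei […] run as control in each run. Read at 24 h and 48 h; trailing growth noted at 48 h.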

[12] = test system: Candida albicans; assay: Antimicrobial activity against Candida albicans isolate S at 5 ug/ml grown on RPMI 1640 medium after 24 hrs by disk diffusion method; type: functional; in short: as §1
[13] = test system: Candida albicans; assay: Antimicrobial activity against Candida albicans isolate R at 0.003 ug/ml after 48 hrs by agar dilution method; type: functional, organism-based; in short: as §2
[14] = test system: Candida albicans; assay: Antimicrobial activity against Candida albicans isolate S at 1 ug/ml grown on Muller-Hinton agar medium after 48 hrs by disk diffusion method; type: functional; in short: as §1
[15] = test system: Candida albicans; assay: Antimicrobial activity against Candida albicans isolate R at 25 ug/ml grown on Muller-Hinton agar medium after 24 hrs by disk diffusion method; type: functional; in short: as §1
[16] = test system: Candida albicans; assay: Antimicrobial activity against Candida albicans isolate S at 5 ug/ml grown on RPMI 1640 medium after 48 hrs by disk diffusion method; type: functional; in short: as §1
[17] = test system: Candida albicans; assay: Antimicrobial activity against Candida albicans isolate R at 5 ug/ml grown on RPMI 1640 medium after 48 hrs by disk diffusion method; type: functional; in short: as §1
[18] = test system: Candida albicans; assay: Antimicrobial activity against Candida albicans isolate R after 24 hrs by microdilution method; type: functional; in short: as §3
[19] = test system: Candida albicans; assay: Antimicrobial activity against Candida albicans isolate R infected in NMRI mouse assessed as decrease in kidney bacterial burden at 12 mg/kg, ip measured on day 4; type: functional, organism-based; design: dose 12 mg/kg
In short: (§4)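 NMRI mice (26–30 g), seven per group, were inoculated iv on day 0 with C. albicans (1 × 10^5 CFU). They received ip treatment on days 1–3 with anidulafungin 12 mg/kg or fluconazole 50 mg/kg; controls received saline. On day 4, kidneys were homogenised in saline and CFU counted by spot plating of 10-fold dilutions. Results are log10 CFU/ml; detection limit 50 CFU/ml; Mann-Whitney test.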

[20] = test system: Candida albicans; assay: Antimicrobial activity against Candida albicans isolate R at 1 ug/ml grown on Muller-Hinton agar medium after 48 hrs by disk diffusion method; type: functional; in short: as §1
[21] = test system: Candida albicans; assay: Antimicrobial activity against Candida albicans isolate R after 48 hrs by microdilution method; type: functional; in short: as §3
[22] = test system: Candida albicans; assay: Antimicrobial activity against Candida albicans isolate S at 1 ug/ml grown on RPMI 1640 medium after 48 hrs by disk diffusion method; type: functional; in short: as §1
[23] = test system: Candida albicans; assay: Antimicrobial activity against Candida albicans isolate S at 1 ug/ml grown on RPMI 1640 medium after 24 hrs by disk diffusion method; type: functional; in short: as §1
[24] = test system: Candida albicans; assay: Antimicrobial activity against Candida albicans isolate R at 5 ug/ml grown on Muller-Hinton agar medium after 48 hrs by disk diffusion method; type: functional; in short: as §1
[25] = test system: Candida albicans; assay: Antimicrobial activity against Candida albicans isolate R at 5 ug/ml grown on RPMI 1640 medium after 24 hrs by disk diffusion method; type: functional; in short: as §1
[26] = test system: Candida albicans; assay: Antimicrobial activity against Candida albicans isolate C after 48 hrs by EUCAST microdilution method; type: functional
In short: (§5)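 EUCAST broth microdilution, plates read spectrophotometrically at 490 nm. MIC is the lowest dilution giving 50% growth inhibition. C. krusei […] control included in each run.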

[27] = test system: Candida albicans; assay: Antimicrobial activity against Candida albicans isolate S at 5 ug/ml grown on Muller-Hinton agar medium after 48 hrs by disk diffusion method; type: functional; in short: as §1
[28] = test system: Candida albicans; assay: Antimicrobial activity against Candida albicans isolate S at 5 ug/ml grown on Muller-Hinton agar medium after 24 hrs by disk diffusion method; type: functional; in short: as §1
[29] = test system: Candida albicans; assay: Antimicrobial activity against Candida albicans isolate R at 25 ug/ml grown on RPMI 1640 medium after 48 hrs by disk diffusion method; type: functional; in short: as §1
[30] = test system: Candida albicans; assay: Antimicrobial activity against Candida albicans isolate S infected in NMRI mouse assessed as decrease in kidney bacterial burden at 12 mg/kg, ip measured on day 4; type: functional, organism-based; design: dose 12 mg/kg
[31] = test system: Candida albicans; assay: Antimicrobial activity against Candida albicans isolate C after 24 hrs by microdilution method; type: functional; in short: as §3
[32] = test system: Candida albicans; assay: Antimicrobial activity against Candida albicans isolate R at 1 ug/ml grown on RPMI 1640 medium after 48 hrs by disk diffusion method; type: functional; in short: as §1
[33] = test system: Candida albicans; assay: Antimicrobial activity against Candida albicans isolate R at 1 ug/ml grown on RPMI 1640 medium after 24 hrs by disk diffusion method; type: functional; in short: as §1
[34] = test system: Candida albicans; assay: Antimicrobial activity against Candida albicans isolate S at 25 ug/ml grown on Muller-Hinton agar medium after 48 hrs by disk diffusion method; type: functional; in short: as §1
[35] = test system: Candida albicans; assay: Antimicrobial activity against Candida albicans isolate R at 25 ug/ml grown on RPMI 1640 medium after 24 hrs by disk diffusion method; type: functional; in short: as §1
[36] = test system: Candida albicans; assay: Antimicrobial activity against Candida albicans isolate R after 48 hrs by EUCAST microdilution method; type: functional; in short: as §5
[37] = test system: Candida albicans; assay: Antimicrobial activity against Candida albicans isolate R at 0.5 ug/ml after 48 hrs by agar dilution method; type: functional, organism-based; in short: as §2
[38] = test system: Candida albicans; assay: Antimicrobial activity against Candida albicans isolate S at 25 ug/ml grown on RPMI 1640 medium after 24 hrs by disk diffusion method; type: functional; in short: as §1
[39] = test system: Candida albicans; assay: Antimicrobial activity against Candida albicans isolate S infected in NMRI mouse assessed as decrease in kidney bacterial burden at 50 mg/kg, ip measured on day 4; type: functional, organism-based; design: dose 50 mg/kg
[40] = test system: Candida albicans; assay: Antimicrobial activity against Candida albicans isolate R infected in NMRI mouse assessed as decrease in kidney bacterial burden at 50 mg/kg, ip measured on day 4; type: functional, organism-based; design: dose 50 mg/kg; in short: as §4

Structure (SMILES): C[C@@H]1[C@H](O)[C@@H](C)/C=C/C=C/C=C/C=C/C=C/C=C/C=C/[C@H](O[C@@H]2O[C@H](C)[C@@H](O)[C@H](N)[C@@H]2O)C[C@@H]2O[C@](O)(C[C@@H](O)C[C@@H](O)[C@H](O)CC[C@@H](O)C[C@@H](O)CC(=O)O[C@H]1C)C[C@H](O)[C@H]2C(=O)O [AMPHOTERICIN B]
- MIC [1]: 0.25 µg/mL (≈ 0.271 µM)
- MIC [2]: 0.125 µg/mL (≈ 0.135 µM)

Structure (SMILES): CCCCCOc1ccc(-c2ccc(-c3ccc(C(=O)N[C@H]4C[C@@H](O)[C@@H](O)NC(=O)[C@@H]5[C@@H](O)[C@@H](C)CN5C(=O)[C@H]([C@@H](C)O)NC(=O)[C@H]([C@H](O)[C@@H](O)c5ccc(O)cc5)NC(=O)[C@@H]5C[C@@H](O)CN5C(=O)[C@H]([C@@H](C)O)NC4=O)cc3)cc2)cc1 [ANIDULAFUNGIN] ({pTerphenylCO(4''-OnC5H11)}-[Orn(4R-OH,5R-OH)]T[Hyp][hTyr(3S-OH,4S-OH)]T[Pro(3S-OH,4S-Me)]; lactam 1-C)
- inhibition zone (IZ) [3]: 13.2 mm
- inhibition zone (IZ) [4]: 6.7 mm
- inhibition zone (IZ) [5]: 9.4 mm
- growth inhibition (GI) [6]: inactive
- growth inhibition (GI) [7]: Active
- inhibition zone (IZ) [8]: 12.8 mm
- inhibition zone (IZ) [9]: 7 mm
- inhibition zone (IZ) [10]: 13.8 mm
- MIC [11]: ≤ 0.015 µg/mL
- inhibition zone (IZ) [12]: 15.9 mm
- growth inhibition (GI) [13]: inactive
- inhibition zone (IZ) [14]: 13.9 mm
- inhibition zone (IZ) [15]: 6.8 mm
- inhibition zone (IZ) [16]: 15.7 mm
- inhibition zone (IZ) [17]: 8.8 mm
- MIC [18]: 0.5 µg/mL (≈ 0.438 µM)
- Activity [19]: inactive
- inhibition zone (IZ) [20]: 6.8 mm
- MIC [21]: 0.25 µg/mL (≈ 0.219 µM)
- inhibition zone (IZ) [22]: 13.2 mm
- MIC [1]: 0.5 µg/mL (≈ 0.438 µM)
- inhibition zone (IZ) [23]: 13.7 mm
- inhibition zone (IZ) [24]: 9.9 mm
- inhibition zone (IZ) [25]: 9.5 mm
- MIC [26]: ≤ 0.03 µg/mL
- inhibition zone (IZ) [27]: 14.6 mm
- inhibition zone (IZ) [28]: 14.2 mm
- inhibition zone (IZ) [29]: 7.1 mm
- Activity [30]: Active
- MIC [31]: 0.015 µg/mL (≈ 0.0132 µM)
- inhibition zone (IZ) [32]: 7.8 mm
- inhibition zone (IZ) [33]: 8.5 mm
- inhibition zone (IZ) [34]: 13.1 mm
- inhibition zone (IZ) [35]: 7.7 mm
- MIC [36]: 0.06 µg/mL (≈ 0.0526 µM)
- growth inhibition (GI) [37]: inactive
- inhibition zone (IZ) [38]: 14.9 mm
- MIC [2]: ≤ 0.002 µg/mL

Structure (SMILES): OC(Cn1cncn1)(Cn1cncn1)c1ccc(F)cc1F [FLUCONAZOLE]
- MIC [11]: ≤ 0.25 µg/mL
- MIC [18]: ≤ 0.125 µg/mL
- MIC [21]: ≤ 0.125 µg/mL
- Activity [39]: Active
- MIC [26]: 0.125 µg/mL (≈ 0.408 µM)
- MIC [31]: 0.25 µg/mL (≈ 0.816 µM)
- MIC [36]: ≤ 0.125 µg/mL
- Activity [40]: Active
